Reference: the EternaBench riboswitch data

Tested on: MS2 coat protein
Assay: apparent Kd, MS2 coat protein; higher = weaker binding; RNA-MaP array; FMN 200 µM where present
In short: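 The apparent Kd comes from binding curves fitted cluster by cluster, filtered, and summarised as a median. Those curves followed SNAP-549-labelled MS2 coat protein from 0.7 or 1.5 nM, doubling to 3 µM, on Illumina sequencing-chip clusters where stalled E. coli RNA polymerase had transcribed the designs, without and then with constant ligand. The buffer was 100 mM Tris-HCl pH 7.5, 80 mM KCl, 4 mM MgCl2, BSA, DTT, yeast tRNA and Tween-20, and green signal was normalised to red-channel RNA signal and control-cluster median Fmax.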

[1] = designed as: OFF switch for flavin mononucleotide, no ligand
[2] = ligand present: flavin mononucleotide, designed as: OFF switch for flavin mononucleotide
[3] = designed as: ON switch for flavin mononucleotide, no ligand
[4] = ligand present: flavin mononucleotide, designed as: ON switch for flavin mononucleotide

| Sequence | apparent Kd [1] [nM] | apparent Kd [2] [nM] | apparent Kd [3] [nM] | apparent Kd [4] [nM] |
| --- | --- | --- | --- | --- |
| ACGAAACAUGAGGAUCACCCAUGUGAGGAUAUGUAAAUAGUAAACAAAUAAGAAAUAAACAGAAGGCACACAGG | 32.9 | 67 | – | – |
| UCUAGACCGACAGGAUAUCAUGGCUGGAUAUAGUACAUGAGGAUCACCCAUGUCGGCUAGAGCGAUGAGAAGGGUCGGUUGCUC | – | – | 414 | 87.3 |
| UGGUACUAGGGAGGAUAUGGGAAGAUACAUGAGGAUCACCCAUGUUUAAGAAUGCCGAGAGGCAGCUAGAAGGCCCUAGUACCU | – | – | 675 | 24.7 |
| GUAGGGUCAGGAUAUACGGGCGGGAGGAUGUAUUGUAGUUGGUAGAAGGGACAUGAGGAUCACCCAUGUGAGAA | 34.3 | 30.5 | – | – |
| UGUGCGUUGAUCUUCGAUCGUUGUACAUGAGGAUCACCCAUGUAGGAUAUUCUAAGACGCAGAUAGGAGAAGGACAUUGGUAUU | 10.6 | 19.4 | – | – |
| ACAUGAGGAUCACCCAUGUAUACAUAGGAUAUUGGUGAUCAGGCAUGUUAUACAGGAUAUGUCUGCGAGAAGGAUGCACGUUGC | – | – | 680 | 476 |
| CGUAGGAUCCAGAAGGCAUGAACAUGAGGAUCACCCAUGUCAAAAGACAUGAGGAUAUGGAUCCUACGAAAAGUGCGAAAGCAC | – | – | 19 | 5.55 |
| AUUUAACAUGAGGAUCACCCAUGUGAGGAUAUGUCCAUAUUCGGCAAAUCGGAUAUGGACAGAAGGCACACCGG | 105 | 194 | – | – |
| GAGCGGGAAACAUGAGGAUCACCCAUGUAAAAAAUCCUCAAGUAGGAUAUGCGAAAAAAAAAAAAGCAGAAGGGCUACCCGGUC | 58.3 | 72.7 | – | – |
| AAAUACAGAGGAUAUGUACGAAUUGACAUGAGGAUCACCCAUGUGACUUCGUGCACUUUGACAGAAGGCUGGGAAU | 16.8 | 32.7 | – | – |
| UACGAAUACCCUCGUCGGCUGAAUCCAGAAGGACCACAUGAGGAUCACCCAUGUCGAAGAUAAAGGUAGGAUAUGGAGUGCCUA | – | – | 119 | 23.9 |
| GCGUAUAUAUUAUUUAUUUAACUGUCAGAAGGUGAGAAGACGACAUGAGGAUCACCCAUGUUAUUCAAGGAUAUGAUAAUGCGC | – | – | 13.5 | 8.94 |
| UUAUUAGCAGGAUAUAUCCGGGAUCACAUGAGGAUCACCCAUGUGACCGCUUGAGAUCCUAUAGAAGGGCUUUAUU | 30.6 | 56.3 | – | – |
| AGACUCUCUGGAGGAUAUCAUAGUCGUUGACUAUGAGAAGGUUAGCUAUCUUACAUGAGGAUCACCCAUGUGAUCUCUCUCGAG | 18.1 | 14.6 | – | – |
| GCCAUCGCAUGAGGAUAUGGACAGCUUUGCUGUCCAGAAGGCAUGUCAAUAGACAUGAGGAUCACCCAUGUAGUUAAGAUGGCA | – | – | 771 | 52.2 |
| UAAACAUGAGGAUCACCCAUGUUAUGAUCGGUUGAUGAAAGUGAGGAUAUACUUAAUUUUAUGGAGUAGAAGGCACUGGGUUCU | – | – | 23.1 | 28.6 |
| GACAUGAGGAUCACCCAUGUCCAUGCAAGAGUAGUUGAGACCAGAAGGACCUUGCGGAGCGCAGGGUAGGAUAUGGAGCCCUCA | – | – | 36.3 | 8.75 |
| GGUGGGAAGUAAGGAUAUCGGCCAUAGUUAGGGCGAGAAGGUACAUGAGGAUCACCCAUGUCGUCGCUAGGGACGGGUCCGGCC | 6.54 | 6.96 | – | – |
| UAUUUACGAGGAUAUCGUUUUUUUCACAUGAGGAUCACCCAUGUUGUUUAUGUUGCGUUGCGAGAAGGCGUUUGUU | 31.1 | 23 | – | – |
| UAAUCUCAGAUAGGAUAUAUAGGAUGAUUUAAGACCGAACAUGAGGAUCACCCAUGUGAUUAUCUGUAGAAGGAUCAAUGACCC | – | – | 285 | 246 |
| AAAUAGUUAGGAUAUACAUGAGGAUCACCCAUGUGGACUGAUGGCGCUUGAUUCAGUGGUAGAAGGGACUCAAA | 45.9 | 69.2 | – | – |
| AUUACAUGAGGAUCACCCAUGUACAGAACGUUUCAUUACAGUGAGGAUAUACGAAAUGUAGGAGCGUAGAAGGCACUGGGUACA | – | – | 129 | 40.1 |
| CUGAGGUGUCAAGGAUAUGCUACCGUUUCGGUAGCAGAAGGUGAUCACAUGAGGAUCACCCAUGUAUGCAUGCGUGAGCGUGCU | – | – | 39.5 | 55.4 |
| UUUUACAUAGGAUAUAGUCUUUUUUACAUGAGGAUCACCCAUGUCUCUCUUUUUUUUUUUCUAGAAGGAUGUUUUU | 42.9 | 30.9 | – | – |
| GUAGCUAUCGGAGGAUAUUCAUACUGGAAACGGACAUGAGGAUCACCCAUGUGGCGAAAGCCUUGGGAGAAGGCCGAUCGCUAC | – | – | 123 | 8.13 |
| UGCAUGGUAGGAUAUACGGAGCAUUAGGGUUUGUUGUGUGGACAUGAGGAUCACCCAUGUAGAAGGGCCGUGCU | 42.8 | 65.2 | – | – |
| CUCGUGUGAGGAUAUCUAUUCCACGGACGGGAGUCUUGAAGAGAGAAGGCACAUGAGGAUCACCCAUGUAAUAA | – | 33.7 | – | – |
| AUUUAUUAGUAAGGAUAUACUAGCGAUUAGCUUGUAGAAGGUACAGUCUUAUGUAUAACAUGUUAACAUGAGGAUCACCCAUGU | – | – | 60.4 | 27.9 |

| Sequence | apparent Kd [1] [nM] | apparent Kd [2] [nM] | apparent Kd [3] [nM] | apparent Kd [4] [nM] |
| --- | --- | --- | --- | --- |
| AAUCGGGAGCAGAAGGCAUGUCAUAAAACAUGAGGAUCACCCAUGUAGUUAAGGCGAAAGCCGCAUGAGGAUAUGCUCCCGUAA | – | – | 5.61 | 4.69 |
| GAUAAACAUGAGGAUCACCCAUGUCAGGAUAUGCGCUAGCUAGCUAGCUAGCUAGCUAGCAGAAGGGACACUAC | 19.5 | 35 | – | – |
| GUGACGAAUGUAGGAUAUGCUGAGGAAUACUCAGCAGAAGGACAUGAGGAUCACCCAUGUACUAUGAGUGAAUAAUAACGUCAC | 77.4 | 881 | – | – |
| GCGUUAGUAUCACAUGUAUUACAUGAGGAUCACCCAUGUUACUAGGAUAUGUAUUAGAAUUAUCAACAGAAGGAGUAAUAACGC | 12.6 | 20.3 | – | – |
| UGUACGGACAUGAGGAUCACCCAUGUAACCAAGCAGUUGGUACAGGAUAUCGCUUAAUAACUAAGCGAGAAGGGUGGUUCUGCA | – | – | 32.5 | 63.4 |
| GGAAGACAAAGUCUUCCAUUACGAACAUGAGGAUCACCCAUGUAGGAUAUGCUACUCAAAGAGUAGCAGAAGGACAUGUGUCUU | 27.4 | 120 | – | – |
| UUCGCUAAGGUGUAGCGAGACAUGCAAGAAGGGUGAAGAACAUGAGGAUCACCCAUGUAGACGGUACAGGAUAUUGAUUGACGA | – | – | 128 | 89.3 |
| AGUCGGAGCAGAGGAUAUAUACAUGAGGAUCACCCAUGUAAAUGAGUAAGCUGGAAACAGCAAGUAUAGAAGGCUGCUCCGACA | 18.2 | 35.1 | – | – |
| AAAAAGCGAGGAUAUACAUAGCUAAGACGUGUGAGCGAAAAACAUGAGGAUCACCCAUGUAGAAGGCGCAAAAA | 18 | 17.9 | – | – |
| UUUUAACAUGAGGAUCACCCAUGUGAGGAUAUCGAAAUUUAUAUUAAUAUUAAUUAUACGAGAAGGCACAUUUU | 83.6 | 82.8 | – | – |
| GCUAGUAUUGCAGGAUAUUGAGAAUAAUUAUUACAAGAAGGGCAUAACAUGAGGAUCACCCAUGUAUUCCUUAGUGAUACUAGC | 6.24 | 6.07 | – | – |
| UUACUAUAACAGAAGGCUAAAUAAUAUAUAAAUGGAGGAUAUGUUACAUGAGGAUCACCCAUGUUUCACCCACAUGAGGAUCAC | 13.7 | 42 | – | – |
| GGUCCAUCUGUUAGGAUAUGCUUUGGGCUUCCGCAGUAGAAGGAACAUGAGGAUCACCCAUGUCCGAUGCCGUA | 20.4 | 25.4 | – | – |
| UUUUCUUUUGUGAGGAUAUACUUGUUUUUUUUUUUGUAGAAGGCACAUGAGGAUCACCCAUGUUUUCUUUCCUG | 17 | 19.8 | – | – |
| UUCCGACAUGAGGAUCACCCAUGUAAGGAUAUGUAUCCUUCGGCCCGAACCAGAGGAAGCAGAAGGUACAGGGA | 31.3 | 20 | – | – |
| AAACGGGCAGGAUAUGCGUACUCACGGGAAAACUGAAUGGUACAUGAGGAUCACCCAUGUAGAAGGGCUUAAAA | 53.5 | 46.1 | – | – |
| CCCUUUAGAAAAGGGACAUGAGGAUCACCCAUGUAGGCUGCACAGGAUAUCGAUCGGAGGCGGUACGAGAAGGGUGAUGUCAUU | – | – | 58.3 | 72.1 |
| AAUUUUUAACAGAAGGCGUUUAUAUUUAAGUUACGAGGAUAUGUAUAACAUGAGGAUCACCCAUGUAACAUGGAUAUUUAAUAA | – | – | 10.3 | 8.49 |
| ACCAGGGAUUCAGGAUAUAUUAGCCGAGGCCGCGUAGAAGGGAAAUCCUGACAUGAGGAUCACCCAUGUCGACCCGCCUUCCUA | – | – | 47.6 | 46.8 |
| GGAUCGAGUGUGAGGAUAUGCUGGUCCUUGGAUCAGCAGAAGGCACAUGAGGAUCACCCAUGUGUUCCCGGUCC | 48.9 | 577 | – | – |
| GGCGAACAGGCUAACAUGAGGAUCACCCAUGUGGACUCAUGGUAGGAUAUGCUCAUCAAAGAUGAGCAGAAGGGCCGGUGAGCC | – | – | 54.8 | 463 |
| AGUGUCAUCGAGAAGGCCUCAACAUGAGGAUCACCCAUGUUGCAAAAUGGGAGGAUAUCGAAAAUACAGCUACGUUUCGUAGCA | – | – | 21.9 | 5.3 |
| GGAUCGAUGUAGAAGGCUGUCCUAAAAUAGGACAGAGGAUAUACAUGAGGAUCACCCAUGUACUCCUUUAAAACGAUCCAAAUA | 5.44 | 7.59 | – | – |
| GUCAGCUCGUGAGGAUAUACAUGUGCUGGAGACAGCACUAUUGUGUUCACAUGAGGAUCACCCAUGUAGAAGGCACGAGCUGAU | 18.3 | 85.5 | – | – |
| CUUUUGUGAGGAUAUCAGUAGUAAAAAAUUAAAAUUACUACUGAGAAGGCACAUGAGGAUCACCCAUGUUCCUC | 40.1 | 284 | – | – |
| CGAGACCUCACAGGAUAUGCUGGACUUUGUCCAGCAGAAGGGUGAAAACAUGAGGAUCACCCAUGUAUGGUCUCCAAAUUUAAA | – | – | 182 | 13.6 |
| GCUAGUAUUGCAGGAUAUUGAGAUUAAUUAAGGCAAGAAGGGCAUUACAUGAGGAUCACCCAUGUUUUCCUUAGUCAUACUAGC | 7.12 | 7.4 | – | – |
